Measurements reported in ChEMBL document CHEMBL3108738, “The chemical and biological potential of C ring modified triterpenoids” (Eur J Med Chem, 2014).
One block for each compound: values may come before it. Calls of active or inactive are those of the source. The calls are words filed in the database; no cut-off is given here.

How the values were obtained:
[1] = test system: A2780; test: Induction of apoptosis in human A2780 cells assessed as secondary necrotic cells at 30 uM after 24 hrs by annexin V/propidium iodide staining-based FACS analysis (reference value: 9.71%); assay type: functional
[2] = test system: A2780; test: Cell cycle arrest in human A2780 cells assessed as accumulation at G2 phase at 30 uM by propidium iodide staining-based FACS analysis (reference value: 15.721 %); assay type: functional
[3] = test system: A2780; test: Induction of apoptosis in human A2780 cells assessed as vital cells at 30 uM after 24 hrs by annexin V/propidium iodide staining-based FACS analysis (reference value: 82.15%); assay type: functional
[4] = test system: A2780; test: Cytotoxicity against human A2780 cells after 96 hrs by SRB assay; assay type: functional, cell-based; conditions: A2780, 96 h
[5] = test system: A2780; test: Induction of apoptosis in human A2780 cells assessed as necrotic cells at 30 uM after 24 hrs by annexin V/propidium iodide staining-based FACS analysis (reference value: 1.78%); assay type: functional
[6] = test system: A2780; test: Induction of apoptosis in human A2780 cells assessed as necrotic cells at 30 uM after 24 hrs by annexin V/propidium iodide staining-based FACS analysis (reference value: 6.37%); assay type: functional
[7] = test system: A549; test: Cytotoxicity against human A549 cells after 96 hrs by SRB assay; assay type: functional, cell-based; conditions: A549, 96 h
[8] = test system: HT-29; test: Cytotoxicity against human HT-29 cells after 96 hrs by SRB assay; assay type: functional, cell-based; conditions: HT-29, 96 h
[9] = test system: A2780; test: Cell cycle arrest in human A2780 cells assessed as accumulation at G1 phase at 30 uM by propidium iodide staining-based FACS analysis (reference value: 51.839 %); assay type: functional
[10] = test system: NIH3T3; test: Cytotoxicity against mouse NIH/3T3 cells after 96 hrs by SRB assay; assay type: ADME, cell-based; conditions: NIH3T3, 96 h
[11] = test system: A2780; test: Cell cycle arrest in human A2780 cells assessed as accumulation at S phase at 30 uM by propidium iodide staining-based FACS analysis (reference value: 32.439 %); assay type: functional
[12] = test system: 8505C; test: cells; assay type: functional, cell-based; conditions: Homo sapiens, 96 h
[13] = test system: MCF7; test: Cytotoxicity against human MCF7 cells after 96 hrs by SRB assay; assay type: functional, cell-based; conditions: MCF7, 96 h
[14] = test system: A2780; test: Cell cycle arrest in human A2780 cells assessed as accumulation at G0/G1 phase at 30 uM by propidium iodide staining-based FACS analysis; assay type: functional
[15] = Cytotoxicity against human 518A2 cells after 96 hrs by SRB assay; assay type: functional, cell-based; conditions: 518A2, 96 h
[16] = test system: A2780; test: Cell cycle arrest in human A2780 cells assessed as reduction of G2/M phase at 30 uM by propidium iodide staining-based FACS analysis; assay type: functional
[17] = test system: A2780; test: Induction of apoptosis in human A2780 cells at 30 uM after 24 hrs by annexin V/propidium iodide staining-based FACS analysis; assay type: functional
[18] = test system: A2780; test: Induction of apoptosis in human A2780 cells assessed as DNA ladder formation at 30 uM after 24 hrs by electrophoresis; assay type: functional, cell-based
Summary of the method: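 A2780 cells were exposed to 30 µM compound for 24 h. Floating (dead) cells were collected and washed with PBS, and DNA fragmentation was examined by gel laddering alongside an untreated control.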

[19] = test system: A2780; test: Cell cycle arrest in human A2780 cells at 30 uM by propidium iodide staining-based FACS analysis; assay type: functional

Structure (SMILES): COC(=O)[C@]12CCC(C)(C)C[C@H]1[C@H]1C(=O)C[C@@H]3[C@@]4(C)CC[C@H](OC(C)=O)C(C)(C)[C@@H]4CC[C@@]3(C)[C@]1(C)CC2
- Activity [1]: 12.96%
- Activity [2]: 14.004%
- Activity [3]: 75.08%
- IC50 [4]: > 30 µM
- Activity [5]: 0.96%
- Activity [6]: 11%
- IC50 [7]: > 30 µM
- IC50 [8]: 46.8 µM
- Activity [9]: 61.565%
- IC50 [10]: 28.2 µM
- Activity [11]: 24.431%
- IC50 [12]: 31.1 µM
- IC50 [13]: > 30 µM
- Activity [14]: <20%
- IC50 [15]: 40.8 µM

Structure (SMILES): CC(=O)O[C@H]1CC[C@]2(C)[C@H]3C[C@H](OC(C)=O)[C@]45OC(=O)[C@@]6(CCC(C)(C)C[C@H]64)CC[C@@]5(C)[C@]3(C)CC[C@H]2C1(C)C
- Activity [1]: 18.67%
- Activity [2]: 16.597%
- Activity [3]: 44.89%
- IC50 [4]: 5.6 µM
- Activity [5]: 3.78%
- Activity [19]: inactive
- Activity [6]: 32.66%
- Activity [17]: Active
- IC50 [7]: 6.6 µM
- Activity [18]: Active
- IC50 [8]: 14.1 µM
- Activity [9]: 56.115%
- IC50 [10]: 7.2 µM
- Activity [11]: 27.288%
- IC50 [12]: 7 µM
- IC50 [13]: 18.5 µM
- IC50 [15]: 6.8 µM

Further lines, with some results ahead:

- IC50 [12]: 16.4 µM
Structure (SMILES): CC(=O)O[C@H]1CC[C@]2(C)[C@H]3C(=O)C(O)=C4[C@@H]5CC(C)(C)CC[C@]5(C(=O)OCc5ccccc5)CC[C@@]4(C)[C@]3(C)CC[C@H]2C1(C)C
- Activity [1]: 12.64%
- Activity [2]: 15.469%
- Activity [3]: 72.96%
- IC50 [4]: 8.2 µM
- Activity [5]: 1.55%
- Activity [6]: 12.83%
- IC50 [7]: > 60 µM
- IC50 [8]: > 60 µM
- Activity [9]: 62.269%
- IC50 [10]: > 60 µM
- Activity [11]: 22.262%
- IC50 [13]: > 60 µM
- Activity [14]: <20%
- IC50 [15]: > 60 µM

- IC50 [12]: 8.4 µM
Structure (SMILES): COC(=O)[C@]12CCC(C)(C)C[C@H]1C1=C(O)C(=O)[C@@H]3[C@@]4(C)CC[C@H](OC(C)=O)C(C)(C)[C@@H]4CC[C@@]3(C)[C@]1(C)CC2
- Activity [1]: 16.21%
- Activity [2]: 7.345%
- Activity [3]: 57.12%
- IC50 [4]: 4 µM
- Activity [5]: 2%
- Activity [16]: Active
- Activity [6]: 24.67%
- Activity [17]: Active
- IC50 [7]: 8.2 µM
- Activity [18]: Active
- IC50 [8]: 13.5 µM
- Activity [9]: 49.973%
- IC50 [10]: 12.5 µM
- Activity [11]: 42.682%
- IC50 [13]: 9.4 µM
- IC50 [15]: 7.7 µM

- IC50 [12]: 41.9 µM
Structure (SMILES): CC(=O)O[C@H]1CC[C@]2(C)[C@H]3CC(=O)[C@@H]4[C@@H]5CC(C)(C)CC[C@]5(C(=O)OCc5ccccc5)CC[C@@]4(C)[C@]3(C)CC[C@H]2C1(C)C
- Activity [2]: 1.057%
- IC50 [4]: 19.8 µM
- Activity [16]: Active
- IC50 [7]: 69.1 µM
- IC50 [8]: > 90 µM
- Activity [9]: 58.015%
- IC50 [10]: > 90 µM
- Activity [11]: 40.927%
- IC50 [13]: > 90 µM
- IC50 [15]: 73.2 µM
